Measured values as given in ChEMBL document CHEMBL3862017, “Synthesis and evaluation of the structural elements in alkylated tetrahydroisoquinolines for binding to CNS receptors” (Bioorg Med Chem, 2016).
Values belong to the compound of their own block, whether it stands above or below them.

What was measured:
D(4) dopamine receptor = biological target: T1, D(4) dopamine receptor (Rattus norvegicus, UniProt P30729)
T1 sequence (P30729 whole entry): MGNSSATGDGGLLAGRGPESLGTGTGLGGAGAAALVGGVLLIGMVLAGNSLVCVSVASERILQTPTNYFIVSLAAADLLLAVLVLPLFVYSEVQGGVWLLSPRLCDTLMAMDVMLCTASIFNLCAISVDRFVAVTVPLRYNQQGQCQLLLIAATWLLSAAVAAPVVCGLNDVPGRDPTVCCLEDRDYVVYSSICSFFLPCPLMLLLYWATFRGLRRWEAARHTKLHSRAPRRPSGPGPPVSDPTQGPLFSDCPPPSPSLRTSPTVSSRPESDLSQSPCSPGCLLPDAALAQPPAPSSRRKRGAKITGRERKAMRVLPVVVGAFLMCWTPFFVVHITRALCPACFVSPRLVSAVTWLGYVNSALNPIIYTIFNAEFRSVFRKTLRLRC

Histamine H1 receptor = Histamine H1 receptor (Homo sapiens, UniProt P35367); experiment: Displacement of [3H]-pyrilamine from human histamine H1 receptor by liquid scintillation counting method
Procedure, shortened: (§1)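 Binding assays run by the NIMH Psychoactive Drug Screening Program (PDSP) using its previously reported methods and radioligands. Affinity is given as Ki.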

[1] = biological target: D(2) dopamine receptor (Homo sapiens) (UniProt P14416); experiment: Displacement of [3H]-N-methylspiperone from human dopamine D2 receptor by liquid scintillation counting method; design: concentration or dose not given beside the values; settings: concentration not given here
Procedure, shortened: as §1

[2] = biological target: T2, 5-hydroxytryptamine receptor 2C (Homo sapiens, UniProt P28335); experiment: Displacement of [3H]-mesulergine from human 5-HT2C receptor by liquid scintillation counting method; settings: for inhibition (INH): human
T2 sequence (P28335 whole entry): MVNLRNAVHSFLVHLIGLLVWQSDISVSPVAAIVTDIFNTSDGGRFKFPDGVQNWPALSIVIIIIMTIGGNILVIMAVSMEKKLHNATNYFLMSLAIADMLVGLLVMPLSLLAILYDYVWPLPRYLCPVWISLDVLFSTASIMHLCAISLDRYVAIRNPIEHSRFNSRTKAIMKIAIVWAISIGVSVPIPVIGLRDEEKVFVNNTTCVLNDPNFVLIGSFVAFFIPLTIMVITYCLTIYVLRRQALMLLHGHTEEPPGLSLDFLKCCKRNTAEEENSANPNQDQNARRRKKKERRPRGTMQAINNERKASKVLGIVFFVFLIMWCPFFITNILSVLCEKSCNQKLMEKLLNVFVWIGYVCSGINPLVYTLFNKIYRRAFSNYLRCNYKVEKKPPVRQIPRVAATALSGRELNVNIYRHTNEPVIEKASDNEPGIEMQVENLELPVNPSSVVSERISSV
Procedure, shortened: as §1

[3] = biological target: 5-hydroxytryptamine receptor 2A (Homo sapiens, UniProt P28223); experiment: Displacement of [3H]-ketanserin from human 5-HT2A receptor by liquid scintillation counting method; settings: for inhibition: concentration not given here
Procedure, shortened: as §1

[4] = biological target: 5-hydroxytryptamine receptor 2B (Homo sapiens, UniProt P41595); experiment: Displacement of [3H]-LSD from human 5-HT2B receptor by liquid scintillation counting method
Procedure, shortened: as §1

[5] = biological target: D(3) dopamine receptor (Homo sapiens) (UniProt P35462); experiment: Displacement of [3H]-N-methylspiperone from human dopamine D3 receptor by liquid scintillation counting method; settings: concentration not given here
Procedure, shortened: as §1

[6] = biological target: T3, 5-hydroxytryptamine receptor 1A (Homo sapiens) (UniProt P08908); experiment: Displacement of [3H]-8-OH-DPAT from human 5-HT1A receptor by liquid scintillation counting method; settings: concentration not given here
T3 sequence (whole entry): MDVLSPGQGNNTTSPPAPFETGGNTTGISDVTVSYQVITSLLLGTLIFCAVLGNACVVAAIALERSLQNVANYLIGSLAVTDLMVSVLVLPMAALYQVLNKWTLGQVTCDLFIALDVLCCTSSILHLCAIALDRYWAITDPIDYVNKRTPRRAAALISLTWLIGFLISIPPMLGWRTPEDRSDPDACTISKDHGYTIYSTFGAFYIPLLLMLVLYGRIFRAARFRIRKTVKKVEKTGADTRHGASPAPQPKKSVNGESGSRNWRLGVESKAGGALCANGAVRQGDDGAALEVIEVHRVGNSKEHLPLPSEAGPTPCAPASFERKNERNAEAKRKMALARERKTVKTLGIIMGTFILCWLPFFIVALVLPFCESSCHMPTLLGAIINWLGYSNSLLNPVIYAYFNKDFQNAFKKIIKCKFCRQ
Procedure, shortened: as §1

[7] = biological target: 5-hydroxytryptamine receptor 7 (Homo sapiens) (UniProt P34969); experiment: Displacement of [3H]-LSD from human 5-HT7 receptor by liquid scintillation counting method; settings: concentration not given here
Procedure, shortened: as §1

5-hydroxytryptamine receptor 2B, sequence (P41595 whole entry): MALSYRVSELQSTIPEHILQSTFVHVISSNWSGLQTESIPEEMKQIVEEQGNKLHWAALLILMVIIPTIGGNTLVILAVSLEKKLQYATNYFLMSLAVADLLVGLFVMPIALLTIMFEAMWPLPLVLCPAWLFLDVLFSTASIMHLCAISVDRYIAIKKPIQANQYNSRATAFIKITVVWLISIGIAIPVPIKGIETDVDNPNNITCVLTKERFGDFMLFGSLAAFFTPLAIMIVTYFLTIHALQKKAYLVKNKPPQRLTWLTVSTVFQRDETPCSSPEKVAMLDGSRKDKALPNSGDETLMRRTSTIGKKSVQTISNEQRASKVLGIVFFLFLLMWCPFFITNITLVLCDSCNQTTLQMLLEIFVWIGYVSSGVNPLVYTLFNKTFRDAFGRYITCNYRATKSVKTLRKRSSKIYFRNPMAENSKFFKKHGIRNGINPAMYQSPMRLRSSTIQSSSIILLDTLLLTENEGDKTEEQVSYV
5-hydroxytryptamine receptor 2A, sequence (P28223 whole entry): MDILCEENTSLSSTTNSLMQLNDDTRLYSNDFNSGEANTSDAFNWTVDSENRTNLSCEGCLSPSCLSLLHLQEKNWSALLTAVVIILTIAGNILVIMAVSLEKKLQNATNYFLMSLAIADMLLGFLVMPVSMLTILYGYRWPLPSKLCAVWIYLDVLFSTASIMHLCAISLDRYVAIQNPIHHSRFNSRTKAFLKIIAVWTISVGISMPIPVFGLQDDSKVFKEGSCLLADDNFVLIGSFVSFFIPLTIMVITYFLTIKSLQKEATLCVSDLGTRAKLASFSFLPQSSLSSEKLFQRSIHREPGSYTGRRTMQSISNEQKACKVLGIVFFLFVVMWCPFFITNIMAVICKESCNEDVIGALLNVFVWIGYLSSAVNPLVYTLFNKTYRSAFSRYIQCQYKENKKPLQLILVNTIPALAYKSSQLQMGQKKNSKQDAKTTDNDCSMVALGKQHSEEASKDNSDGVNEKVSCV
D(2) dopamine receptor (Homo sapiens), sequence (P14416 whole entry): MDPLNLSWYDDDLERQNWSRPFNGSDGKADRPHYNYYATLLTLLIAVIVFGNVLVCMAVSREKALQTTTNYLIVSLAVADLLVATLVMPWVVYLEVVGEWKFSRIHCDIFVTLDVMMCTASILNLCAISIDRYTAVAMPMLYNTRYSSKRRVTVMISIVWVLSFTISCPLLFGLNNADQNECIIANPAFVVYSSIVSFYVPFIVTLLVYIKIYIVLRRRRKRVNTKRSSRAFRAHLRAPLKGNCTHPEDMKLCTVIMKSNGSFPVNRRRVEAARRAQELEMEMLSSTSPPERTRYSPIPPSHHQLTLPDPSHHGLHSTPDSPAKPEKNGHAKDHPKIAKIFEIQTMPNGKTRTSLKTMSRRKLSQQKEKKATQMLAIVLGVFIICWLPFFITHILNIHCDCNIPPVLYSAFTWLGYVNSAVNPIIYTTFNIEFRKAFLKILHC
Histamine H1 receptor, sequence (P35367 whole entry): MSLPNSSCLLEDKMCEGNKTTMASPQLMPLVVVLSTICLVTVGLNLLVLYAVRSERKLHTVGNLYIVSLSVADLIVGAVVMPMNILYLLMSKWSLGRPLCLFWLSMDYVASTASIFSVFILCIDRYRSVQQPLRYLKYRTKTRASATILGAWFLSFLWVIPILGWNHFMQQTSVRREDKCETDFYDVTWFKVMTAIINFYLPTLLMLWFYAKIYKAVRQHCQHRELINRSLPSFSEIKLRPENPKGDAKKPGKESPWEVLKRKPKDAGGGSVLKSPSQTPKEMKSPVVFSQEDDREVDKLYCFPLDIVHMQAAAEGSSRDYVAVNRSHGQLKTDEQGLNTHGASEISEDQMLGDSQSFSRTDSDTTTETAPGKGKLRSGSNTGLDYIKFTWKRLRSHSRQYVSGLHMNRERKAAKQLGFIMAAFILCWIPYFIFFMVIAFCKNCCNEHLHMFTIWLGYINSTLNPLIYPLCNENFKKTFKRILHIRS
5-hydroxytryptamine receptor 7 (Homo sapiens), sequence (P34969 whole entry): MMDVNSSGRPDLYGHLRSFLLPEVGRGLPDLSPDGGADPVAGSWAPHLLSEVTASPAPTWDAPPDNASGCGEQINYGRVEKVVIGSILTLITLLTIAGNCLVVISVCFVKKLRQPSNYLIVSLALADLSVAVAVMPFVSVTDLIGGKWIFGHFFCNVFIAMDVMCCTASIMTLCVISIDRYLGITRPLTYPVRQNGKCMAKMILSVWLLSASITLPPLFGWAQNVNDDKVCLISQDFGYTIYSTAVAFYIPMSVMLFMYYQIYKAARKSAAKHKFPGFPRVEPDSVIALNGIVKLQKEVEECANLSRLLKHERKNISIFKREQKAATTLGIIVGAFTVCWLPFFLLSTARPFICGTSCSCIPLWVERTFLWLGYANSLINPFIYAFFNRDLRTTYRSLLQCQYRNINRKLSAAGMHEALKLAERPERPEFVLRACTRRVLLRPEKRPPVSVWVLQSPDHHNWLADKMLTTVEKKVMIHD
D(3) dopamine receptor (Homo sapiens), sequence (P35462 whole entry): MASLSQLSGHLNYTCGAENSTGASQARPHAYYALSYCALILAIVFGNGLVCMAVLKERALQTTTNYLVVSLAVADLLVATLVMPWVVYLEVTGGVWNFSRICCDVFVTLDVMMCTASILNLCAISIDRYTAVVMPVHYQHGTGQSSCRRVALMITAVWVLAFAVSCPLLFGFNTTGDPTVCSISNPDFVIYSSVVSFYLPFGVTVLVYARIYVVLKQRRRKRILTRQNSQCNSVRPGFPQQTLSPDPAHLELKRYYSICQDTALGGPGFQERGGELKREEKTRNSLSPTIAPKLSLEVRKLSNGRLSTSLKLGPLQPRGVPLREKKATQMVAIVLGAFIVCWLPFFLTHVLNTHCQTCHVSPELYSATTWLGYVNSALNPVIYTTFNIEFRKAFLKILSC

- Ki (D(4) dopamine receptor): 0.272 µM
SMILES: COc1cc2c(cc1OC)CN(CCCCc1nc3cc(Cl)ccc3s1)CC2

- Ki (D(4) dopamine receptor): 0.082 µM
SMILES: O=C(CCCN1CCc2ccccc2CC1)c1ccc(Cl)cc1

- Ki (D(4) dopamine receptor): > 10 µM
SMILES: CC1(C)CC(=O)N(CCCCN2Cc3ccccc3C2)C(=O)C1

- inhibition (INH) (Histamine H1 receptor): < 50%
- inhibition [1]: < 50%
- inhibition (INH) [2]: < 50%
- Ki (D(4) dopamine receptor): 0.194 µM
SMILES: C1=C(CCN2CCc3ccccc3C2)Cc2ccccc21

- inhibition (INH) (Histamine H1 receptor): < 50%
- Ki (D(4) dopamine receptor): 3.34 µM
SMILES: O=C1Cc2cc(C(=O)CCCN3CCc4ccccc4C3)ccc2N1

- Ki (D(4) dopamine receptor): 0.037 µM
SMILES: Clc1ccc2sc(CCCCN3CCC4CCCCC4C3)nc2c1 (centres undefined)

- inhibition (INH) (Histamine H1 receptor): < 50%
- inhibition [5]: < 50%
- inhibition [1]: < 50%
- inhibition [6]: < 50%
- inhibition [3]: < 50%
- inhibition [7]: < 50%
- inhibition (INH) [2]: < 50%
- inhibition (INH) [4]: < 50%
SMILES: Cl.O=C(CCCN1CCCCc2ccccc21)c1ccc(Cl)cc1

- inhibition [1]: < 50%
- inhibition [6]: < 50%
- inhibition [3]: < 50%
- inhibition (INH) [4]: < 50%
SMILES: Cl.Clc1ccc(C(=CCCN2CCc3ccccc3C2)c2ccc(Cl)cc2)cc1

- Ki (D(4) dopamine receptor): 0.14 µM
SMILES: C1=C(CCN2CCc3ccccc3C2)CCc2ccccc21

The next lines start with the compound.

SMILES: Clc1cccc2c1CN(CCCCc1nc3ccccc3s1)CC2
- Ki (D(4) dopamine receptor): 0.129 µM

SMILES: Cl.Cl.c1ccc2c(c1)CCN(CCCc1nc3ccccc3[nH]1)C2
- Ki [3]: > 10 µM
- Ki [2]: > 10 µM
- Ki (D(4) dopamine receptor): 0.127 µM
- inhibition (INH) [4]: < 50%

SMILES: O=C(CCCN1CCCc2ccccc21)c1ccc(Cl)cc1
- inhibition (INH) (Histamine H1 receptor): < 50%
- inhibition [5]: < 50%
- inhibition [1]: < 50%
- inhibition [6]: < 50%
- inhibition [3]: < 50%
- inhibition [7]: < 50%
- inhibition (INH) [4]: < 50%

SMILES: O=C1c2ccccc2CC1CCN1CCc2ccccc2C1 (centres undefined)
- Ki (D(4) dopamine receptor): 1.1 µM

SMILES: O=C1c2ccc(F)cc2CC1CCN1CCc2ccccc2C1 (centres undefined)
- inhibition (INH) [2]: < 50%
- Ki (D(4) dopamine receptor): 0.251 µM

SMILES: CC1(C)CC(=O)N(CCCCN2CCc3ccccc3C2)C(=O)C1.Cl
- inhibition (INH) (Histamine H1 receptor): < 50%
- inhibition [1]: < 50%
- inhibition [6]: < 50%
- inhibition [3]: < 50%
- inhibition [7]: < 50%
- inhibition (INH) [2]: < 50%
- inhibition (INH) [4]: < 50%

SMILES: c1ccc2c(c1)CCN(CCCc1nc3ccccc3s1)C2
- inhibition [1]: < 50%
- Ki (D(4) dopamine receptor): 0.041 µM

SMILES: O=C1c2ccc(Cl)cc2CC1CCN1CCc2ccccc2C1 (centres undefined)
- Ki (D(4) dopamine receptor): 0.05 µM

SMILES: O=C(CCCN1CCCc2ccccc2C1)c1ccc(Cl)cc1
- Ki (D(4) dopamine receptor): 0.442 µM
